Measurements: ChEMBL document CHEMBL1142008, “Discovery and investigation of a novel class of thiophene-derived antagonists of the human glucagon receptor” (Bioorg Med Chem Lett, 2005)
Blank lines part the entries; values can stand above or below the molecule they belong to.

Legend:
Glucagon receptor [1] = molecular target: T1, Glucagon receptor (Homo sapiens, UniProt P47871); assay: Inhibitory concentration towards binding of [125I]glucagon to the human glucagon receptor expressed in CHO cells; type: cell-based
T1 sequence (P47871 whole entry): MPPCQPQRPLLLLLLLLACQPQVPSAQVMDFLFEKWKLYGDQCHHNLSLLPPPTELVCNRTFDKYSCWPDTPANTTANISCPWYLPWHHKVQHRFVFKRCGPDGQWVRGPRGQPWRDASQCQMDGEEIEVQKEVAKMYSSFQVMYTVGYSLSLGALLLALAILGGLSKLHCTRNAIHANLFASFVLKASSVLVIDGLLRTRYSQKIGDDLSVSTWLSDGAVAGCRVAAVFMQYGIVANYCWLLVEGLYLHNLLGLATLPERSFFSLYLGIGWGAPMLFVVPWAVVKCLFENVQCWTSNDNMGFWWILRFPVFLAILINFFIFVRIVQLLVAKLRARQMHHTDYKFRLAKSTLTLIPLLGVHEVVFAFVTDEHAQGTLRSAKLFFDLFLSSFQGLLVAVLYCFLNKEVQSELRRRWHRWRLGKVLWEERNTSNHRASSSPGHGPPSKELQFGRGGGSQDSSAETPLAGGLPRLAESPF

Glucagon receptor [2] = molecular target: T1, Glucagon receptor; assay: Inhibition of glucagon induced cAMP accumulation in human glucagon receptor transfected CHO cells; type: functional, cell-based
Procedure, shortened: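 Functional antagonism in CHO cells transfected with human glucagon receptor. Read-out is inhibition of glucagon-induced cAMP accumulation. Mean of at least two experiments, SD <50% of mean.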

[3] = Bioavailability in mouse (dose 1 mg/kg i.v.); type: ADME, organism-based; conditions: in vivo, iv
Procedure, shortened: (§1)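 Mouse PK, n = 3 mice per route. Dosed both IV and PO: 1.0 mg/kg IV / 2.0 mg/kg PO for one compound, 5.0 mg/kg IV / 10.0 mg/kg PO for others. Plasma clearance, Vdss, t1/2, Cmax, dose-normalized oral AUC and F% derived.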

[4] = Plasma clearance measured in mouse after intravenous administration of 1 mg/kg; n = 3; type: ADME, organism-based; design: dose 1 mg/kg, route intravenous; conditions: in vivo; procedure, shortened: as §1
[5] = Half life measured in mouse after intravenous administration of 1 mg/kg; type: ADME, organism-based; design: dose 1 mg/kg, route intravenous; conditions: in vivo; procedure, shortened: as §1
[6] = Oral bioavailability in mouse (dose 2 mg/kg); type: ADME, organism-based; conditions: in vivo; procedure, shortened: as §1
[7] = Steady state volume distribution measured in mouse after peroral administration of 2 mg/kg; type: ADME, organism-based; design: dose 2 mg/kg, route oral; conditions: in vivo, po; procedure, shortened: as §1
[8] = Maximum plasma concentration measured in mouse after peroral administration of 2 mg/kg; type: ADME, organism-based; design: dose 2 mg/kg, route oral; conditions: po; procedure, shortened: as §1
[9] = Half life measured in mouse after peroral administration of 2 mg/kg; type: ADME, organism-based; design: dose 2 mg/kg, route oral; conditions: in vivo, po; procedure, shortened: as §1
[10] = Steady state volume distribution measured in mouse after intravenous administration of 1 mg/kg; type: ADME, organism-based; design: dose 1 mg/kg, route intravenous; conditions: in vivo, read-out: Vdss; procedure, shortened: as §1
[11] = Maximum plasma concentration measured in mouse after intravenous administration of 1 mg/kg; type: ADME, organism-based; design: dose 1 mg/kg, route intravenous; procedure, shortened: as §1
[12] = Plasma clearance measured in mouse after peroral administration of 2 mg/kg; n = 3; type: ADME, organism-based; design: dose 2 mg/kg, route oral; conditions: in vivo, po; procedure, shortened: as §1
[13] = Maximum plasma concentration measured in mouse after oral administration of 2 mg/kg
Glucagon receptor [14] = molecular target: T1, Glucagon receptor; assay: Percent inhibition of glucagon induced cAMP accumulation in human glucagon receptor transfected CHO cells at a compound concentration of 10 uM; type: functional, cell-based
Procedure, shortened: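 Functional antagonism in CHO cells transfected with human glucagon receptor. Read-out is inhibition of glucagon-induced cAMP accumulation. Reported as IC50, or as percent inhibition at 10 µM compound. Mean of at least two experiments, SD <50% of mean.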

IC50 (Glucagon receptor [1]): 153 nM
IC50 (Glucagon receptor [2]): 41 nM
Compound: CCC(CC)C(=O)Nc1sc(C(=O)N(Cc2ccc(Cl)cc2Cl)C(C)C)c(C)c1C#N

bioavailability [3]: 36%
Clp [4]: 23 mL/min/kg
half-life [5]: 5.1 h
bioavailability [6]: 36%
Vdss [7]: 8.7 L/kg
Cmax [8]: 800 nM
IC50 (Glucagon receptor [1]): 89 nM
half-life [9]: 5.1 h
Vd [10]: 8.7 L/kg
Cmax [11]: 800 nM
Clp [12]: 23 mL/min/kg
IC50 (Glucagon receptor [2]): 34 nM
Compound: CCC(CC)C(=O)Nc1sc(-c2nc(Cc3ccc(Cl)cc3Cl)no2)c(C)c1C#N

bioavailability [3]: 9.2%
Clp [4]: 50 mL/min/kg
half-life [5]: 1.9 h
bioavailability [6]: 9.2%
Vdss [7]: 3.4 L/kg
Cmax [8]: 80 nM
IC50 (Glucagon receptor [1]): 92 nM
Cmax [13]: 80 nM
half-life [9]: 1.9 h
Vd [10]: 3.4 L/kg
Clp [12]: 50 mL/min/kg
IC50 (Glucagon receptor [2]): 63 nM
Compound: CCC(CC)C(=O)Nc1sc2c(c1C#N)CCC(N(C)Cc1ccc(Cl)cc1Cl)C2 (stereo unspecified)

IC50 (Glucagon receptor [1]): 181 nM
IC50 (Glucagon receptor [2]): 129 nM
Compound: CCC(CC)C(=O)Nc1sc2c(c1C#N)CCC(C(C)(C)CC)C2 (stereo unspecified)

IC50 (Glucagon receptor [1]): 129 nM
IC50 (Glucagon receptor [2]): 59 nM
Compound: CCC(CC)C(=O)Nc1sc2c(c1C#N)CCC(N(Cc1ccc(Cl)cc1Cl)C(C)C)C2 (stereo unspecified)

bioavailability [3]: 39%
Clp [4]: 84 mL/min/kg
half-life [5]: 2.7 h
bioavailability [6]: 39%
Vdss [7]: 16 L/kg
Cmax [8]: 800 nM
IC50 (Glucagon receptor [1]): 368 nM
half-life [9]: 2.7 h
Vd [10]: 16 L/kg
Cmax [11]: 800 nM
Clp [12]: 84 mL/min/kg
IC50 (Glucagon receptor [2]): 185 nM
Compound: CCC(CC)C(=O)Nc1sc(-c2nc(CC(C)C)no2)c(C)c1C#N

IC50 (Glucagon receptor [1]): 3820 nM
Compound: CCC(CC)C(=O)Nc1sc2c(c1C#N)CCC(N(C)Cc1ccccc1)C2 (stereo unspecified)

IC50 (Glucagon receptor [1]): 3210 nM
Compound: CCC(CC)C(=O)Nc1sc(-c2nnc(CC(C)C)o2)c(C)c1C#N

IC50 (Glucagon receptor [1]): 870 nM
inhibition (Glucagon receptor [14]): 38%
Compound: CCC(CC)C(=O)Nc1sc2c(c1C(N)=O)CCC(C(C)(C)CC)C2 (stereo unspecified)

IC50 (Glucagon receptor [1]): 118 nM
IC50 (Glucagon receptor [2]): 59 nM
Compound: CCC(CC)C(=O)Nc1sc2c(c1C#N)CCC(N(C)C1CCCc3ccccc31)C2 (single isomer, unassigned; form 2)

IC50 (Glucagon receptor [1]): 139 nM
IC50 (Glucagon receptor [2]): 158 nM
Compound: CCC(CC)C(=O)Nc1sc2c(c1C#N)CCC(N(C)C1CCCc3ccccc31)C2 (single isomer, unassigned; form 1)

Compound: CCC(C)(C)C1CCc2c(sc(NC(=O)c3ccc(Br)cc3)c2C#N)C1 (stereo unspecified)
IC50 (Glucagon receptor [1]): > 20000 nM
